Results: ChEMBL document CHEMBL2177103, “Discovery of diverse human dihydroorotate dehydrogenase inhibitors as immunosuppressive agents by structure-based virtual screening” (J Med Chem, 2012)

Legend:
Jurkat [1] = experiment: Cytotoxicity against human Jurkat cells after 4 days by MTT assay; type: cell-based; conditions: 96 h
[2] = Immunosuppressive activity in mouse T cells assessed as inhibition of two way mixed lymphocyte reaction after 4 days by MTT assay; type: functional, cell-based; conditions: T-cell, 96 h
[3] = Immunosuppressive activity in ICR mouse B cells assessed as inhibition of LPS-stimulated cell proliferation after 72 hrs by MTT assay; type: functional, cell-based
[4] = molecular target: T1, Dihydroorotate dehydrogenase (Plasmodium falciparum, UniProt Q54A96); experiment: Inhibition of Plasmodium falciparum DHODH expressed in Escherichia coli BL21 (DE3) using L-dihydroorotate as substrate after 10 mins by DCIP dye reduction assay
T1 sequence (Q54A96 whole entry): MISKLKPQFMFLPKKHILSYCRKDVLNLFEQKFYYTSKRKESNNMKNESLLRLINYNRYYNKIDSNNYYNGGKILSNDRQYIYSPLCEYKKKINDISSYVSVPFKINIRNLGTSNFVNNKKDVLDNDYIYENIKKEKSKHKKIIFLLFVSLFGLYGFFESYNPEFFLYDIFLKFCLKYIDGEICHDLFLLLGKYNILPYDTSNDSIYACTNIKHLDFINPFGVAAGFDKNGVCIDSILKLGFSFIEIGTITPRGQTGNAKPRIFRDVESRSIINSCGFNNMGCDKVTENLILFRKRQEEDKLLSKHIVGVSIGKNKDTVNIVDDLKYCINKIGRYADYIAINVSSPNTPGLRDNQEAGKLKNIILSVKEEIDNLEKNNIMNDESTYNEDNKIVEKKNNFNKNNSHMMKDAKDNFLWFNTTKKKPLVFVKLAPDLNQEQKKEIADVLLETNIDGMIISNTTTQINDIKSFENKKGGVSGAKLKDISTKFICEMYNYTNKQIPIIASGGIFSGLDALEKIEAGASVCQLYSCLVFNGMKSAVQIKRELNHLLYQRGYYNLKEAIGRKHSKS
Procedure, shortened: (§1)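 DCIP reduction read as absorbance decrease at 600 nm over 5 min. Enzyme preincubated 10 min with compound (DMSO stock diluted in assay buffer); reaction started with dihydroorotate, 500 μM final.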

[5] = molecular target: Dihydroorotate dehydrogenase (quinone), mitochondrial (Homo sapiens, UniProt Q02127); experiment: Inhibition of human DHODH expressed in Escherichia coli BL21(DE3) using L-dihydroorotate as substrate after 10 mins by DCIP dye reduction assay
[6] = molecular target: T2, Dihydroorotate dehydrogenase (Plasmodium falciparum) (UniProt Q54A96); experiment: Inhibition of Plasmodium falciparum DHODH expressed in Escherichia coli BL21 (DE3) using L-dihydroorotate as substrate at 10 uM after 10 mins by DCIP dye reduction assay; procedure, shortened: as §1
T2 sequence (whole entry): T1 sequence (Q54A96 whole entry)

Jurkat [7] = experiment: Selectivity ratio of IC50 for human Jurkat cells to IC50 for ICR mouse B cells
T-cell = experiment: Selectivity ratio of IC50 for mouse T cells to IC50 for ICR mouse B cells; type: functional

Chain of Dihydroorotate dehydrogenase (quinone), mitochondrial (Q02127 whole entry): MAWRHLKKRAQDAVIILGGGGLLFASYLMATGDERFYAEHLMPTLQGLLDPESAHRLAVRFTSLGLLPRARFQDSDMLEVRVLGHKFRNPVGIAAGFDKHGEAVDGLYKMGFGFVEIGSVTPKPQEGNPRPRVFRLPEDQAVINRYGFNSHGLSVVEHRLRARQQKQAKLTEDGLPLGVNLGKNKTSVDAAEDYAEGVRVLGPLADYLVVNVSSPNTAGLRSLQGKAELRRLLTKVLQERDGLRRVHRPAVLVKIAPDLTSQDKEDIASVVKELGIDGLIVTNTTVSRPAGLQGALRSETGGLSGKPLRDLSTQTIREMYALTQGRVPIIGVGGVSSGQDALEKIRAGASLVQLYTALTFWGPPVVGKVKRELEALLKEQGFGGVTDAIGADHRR

Structure (SMILES) | IC50 (Jurkat [1]) [µM] | IC50 [2] [µM] | IC50 [3] [µM] | IC50 [4] [µM] | IC50 [5] [µM] | inhibition [6] [%] | Ratio IC50 (Jurkat [7]) | Ratio IC50 (T-cell)
CC(=O)c1sc(Nc2ccc(C)c(Cl)c2)nc1C | 5.39 | 9.58 | 4.65 | 0.76 | 0.93 | – | – | –
COC(=O)c1ccc(Nc2nc(-c3ccc(Cl)cc3)c(C)s2)cc1 | 15.7 | 13.3 | 13 | – | 1.27 | < 20 | – | –
O=c1cc(-c2ccc(O)c(O)c2)oc2ccccc12 | – | – | – | 9.48 | 12.4 | – | – | –
C/C=C/C[C@@H](C)[C@@H](O)[C@H]1C(=O)N[C@@H](CC)C(=O)N(C)CC(=O)N(C)[C@@H](CC(C)C)C(=O)N[C@@H](C(C)C)C(=O)N(C)[C@@H](CC(C)C)C(=O)N[C@@H](C)C(=O)N[C@H](C)C(=O)N(C)[C@@H](CC(C)C)C(=O)N(C)[C@@H](CC(C)C)C(=O)N(C)[C@@H](C(C)C)C(=O)N1C [CYCLOSPORINE] | > 10 | – | – | – | – | – | – | –
O=C(Nc1nc2ccccc2s1)c1ccc(Cl)cc1Cl | > 100 | 58.5 | 19.9 | 4.67 | 1.83 | – | – | –
O=C(/C=C/c1ccc(F)cc1)Nc1ccccn1 | – | – | – | – | 13 | < 20 | – | –
C/C(O)=C(\C#N)C(=O)Nc1ccc(C(F)(F)F)cc1 [TERIFLUNOMIDE] | 26.7 | 48 | 4.07 | – | – | – | – | –
O=Cc1ccccc1/C=N/Nc1nc(-c2ccccc2)cs1 | > 100 | 12.4 | 14 | – | 0.11 | < 20 | – | –
Oc1ccc(/C=N/c2cccc3ccccc23)c(O)c1 | 26.3 | 23.6 | 11.3 | – | 0.78 | < 20 | – | –
Brc1ccc(-c2csc(N/N=C/c3ccccc3)n2)cc1 | 1.07 | > 100 | > 100 | – | 3.3 | < 20 | – | –
O=C(O)c1ccc(/C=N/c2cccc3ccccc23)cc1 | – | – | – | – | 15.6 | < 20 | – | –
O=C(Nc1nc2ccccc2s1)c1cccc(C(Cl)(Cl)Cl)c1 | 43.5 | 25.4 | 8.74 | 1.93 | 0.34 | – | – | –
CC1=NN(c2ccccc2)C(=O)/C1=C/c1ccc(-c2cccc(C(=O)O)c2)o1 | > 100 | 73.5 | > 100 | – | 2.74 | < 20 | – | –
CCc1cccc(NC(=O)/C=C/c2ccc(Cl)c(Cl)c2)c1 | 30.1 | 8.38 | 11.2 | – | 0.55 | < 20 | – | –
O=C(/C=C/c1ccc(O)c(C(=O)O)c1)c1ccc(Cl)cc1 | 45.7 | 30.2 | 1.78 | – | 6.06 | < 20 | 26 | 17
Cc1ccc(C)c(/N=C/c2cccc(O)c2O)c1 | – | – | – | – | 17.8 | < 20 | – | –
COc1cccc(C(=O)Nc2nc3ccccc3s2)c1 | > 100 | > 100 | 16.1 | – | 6.83 | < 20 | – | –
c1ccc2c(c1)Nc1nc3ccccc3nc1O2 | – | – | – | – | 18.3 | < 20 | – | –
Oc1ccc(/N=C/c2ccc3ccccc3c2)cc1 | 45.7 | 9.45 | 9.93 | – | 3.96 | < 20 | – | –
Cc1ccccc1C(=O)Nc1cc(Cl)c(O)c(Cl)c1 | – | – | – | – | 16.1 | < 20 | – | –
